Measurements from ChEMBL document CHEMBL1125910, “Design of a well-absorbed renin inhibitor” (J Med Chem, 1991).

Tests used:
[1] = tested on: Rattus norvegicus; assay: Upon intraduodenal administration in rats at a dose of 10 mg/kg, portal plasma levels calculated after 10 min.; assay type: functional, organism-based; set-up: dose 10 mg/kg
Summary of the method: (§1)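 Anesthetized rats given 10 mg/kg intraduodenally. Blood sampled at 10 and 30 min from the portal vein and from the systemic circulation. Drug level in plasma measured by renin inhibition assay, reported in ng/mL as mean ± SE, n = 3 (some groups 5 or 6).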

[2] = tested on: Rattus norvegicus; assay: Upon intraduodenal administration in rats at a dose of 10 mg/kg, systemic plasma levels calculated after 10 min.; assay type: functional, organism-based; set-up: dose 10 mg/kg; summary of the method: as §1
[3] = tested on: Rattus norvegicus; assay: Upon intraduodenal administration in rats at a dose of 10 mg/kg, systemic plasma levels calculated after 30 min.; assay type: functional, organism-based; set-up: dose 10 mg/kg; summary of the method: as §1
[4] = target: T1, Renin (Homo sapiens, UniProt P00797); assay: Compound was evaluated for the inhibitory concentration against human plasma renin at pH 7.4; assay type: cell-free
T1 sequence (P00797 whole entry): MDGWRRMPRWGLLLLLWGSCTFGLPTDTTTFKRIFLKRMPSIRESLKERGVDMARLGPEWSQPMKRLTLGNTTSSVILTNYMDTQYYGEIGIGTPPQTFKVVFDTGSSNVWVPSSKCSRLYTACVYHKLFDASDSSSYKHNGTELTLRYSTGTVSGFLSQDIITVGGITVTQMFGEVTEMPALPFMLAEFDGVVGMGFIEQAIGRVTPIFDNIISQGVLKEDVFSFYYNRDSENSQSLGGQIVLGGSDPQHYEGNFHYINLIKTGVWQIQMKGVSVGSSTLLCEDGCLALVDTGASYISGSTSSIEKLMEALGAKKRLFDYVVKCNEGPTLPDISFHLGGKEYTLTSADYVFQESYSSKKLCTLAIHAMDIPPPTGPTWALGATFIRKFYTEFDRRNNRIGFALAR
Summary of the method: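 Renin inhibition assayed in human plasma, with plasma renin as the enzyme source, at pH 7.4. IC50 reported in nM.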

[5] = tested on: Rattus norvegicus; assay: Upon intraduodenal administration in rats at a dose of 10 mg/kg, portal plasma levels calculated after 30 min.; assay type: functional, organism-based; set-up: dose 10 mg/kg; summary of the method: as §1
[6] = target: T1, Renin; assay: Compound was evaluated for the inhibitory concentration against purified human renal renin at pH 6.5
[7] = target: T2, Cathepsin D (Bos taurus) (UniProt P80209); assay: Inhibitory activity against cathepsin D in bovine at 1*10e-5 M concentration.
T2 sequence (whole entry): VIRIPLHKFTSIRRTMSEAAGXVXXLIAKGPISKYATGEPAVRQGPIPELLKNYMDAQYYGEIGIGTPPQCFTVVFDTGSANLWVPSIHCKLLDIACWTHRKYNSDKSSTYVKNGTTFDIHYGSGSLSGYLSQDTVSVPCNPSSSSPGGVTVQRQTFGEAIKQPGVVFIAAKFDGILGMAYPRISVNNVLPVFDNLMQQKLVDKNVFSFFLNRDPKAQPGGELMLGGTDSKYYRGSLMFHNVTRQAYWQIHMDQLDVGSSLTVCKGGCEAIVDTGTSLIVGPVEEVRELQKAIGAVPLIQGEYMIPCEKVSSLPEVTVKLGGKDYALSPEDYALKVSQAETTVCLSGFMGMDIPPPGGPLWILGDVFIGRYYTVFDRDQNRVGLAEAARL
Summary of the method: (§2)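 Bovine or human cathepsin D, assayed at pH 3.0; percent inhibition recorded with inhibitor at 1 × 10^-5 M, and also at 1 × 10^-7 M.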

[8] = target: T2, Cathepsin D (Bos taurus); assay: Inhibitory activity against cathepsin D in bovine at 1*10e-7 M concentration.; summary of the method: as §2
[9] = target: Cathepsin D (Homo sapiens) (UniProt P07339); assay: Inhibitory activity against cathepsin D in human at 1*10e-5 M concentration.; summary of the method: as §2
[10] = target: Cathepsin D (Homo sapiens) (UniProt P07339); assay: Inhibitory activity against cathepsin D in human at 1*10e-7 M concentration.; summary of the method: as §2
[11] = target: Pepsin A (Homo sapiens) (UniProt P0DJD9); assay: Inhibitory activity against human pepsin at 1*10e-5 M; assay type: functional
Summary of the method: (§3)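 Human or porcine pepsin, assayed at pH 2.0; percent inhibition recorded with inhibitor at 1 × 10^-5 M.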

[12] = target: Pepsin A (Sus scrofa) (UniProt P00791); assay: Inhibitory activity against pepsin in porcine at 1*10e-5 M concentration.; assay type: functional; summary of the method: as §3
Chain of Pepsin A (Sus scrofa) (P00791 60-385 limits assumed): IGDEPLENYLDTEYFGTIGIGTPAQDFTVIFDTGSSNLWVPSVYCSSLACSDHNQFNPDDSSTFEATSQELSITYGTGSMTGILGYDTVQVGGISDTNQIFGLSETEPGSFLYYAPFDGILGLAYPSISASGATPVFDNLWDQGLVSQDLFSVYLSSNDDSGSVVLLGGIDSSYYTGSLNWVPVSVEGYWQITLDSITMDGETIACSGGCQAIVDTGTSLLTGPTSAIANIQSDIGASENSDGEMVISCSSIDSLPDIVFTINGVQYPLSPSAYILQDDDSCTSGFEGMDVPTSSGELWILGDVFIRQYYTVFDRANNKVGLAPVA

Chain of Cathepsin D (Homo sapiens) (P07339 65-162 limits assumed): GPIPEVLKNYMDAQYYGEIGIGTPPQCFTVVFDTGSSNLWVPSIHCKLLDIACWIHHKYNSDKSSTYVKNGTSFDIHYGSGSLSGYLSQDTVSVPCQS
Chain of Cathepsin D (Homo sapiens) (P07339 169-412 limits assumed): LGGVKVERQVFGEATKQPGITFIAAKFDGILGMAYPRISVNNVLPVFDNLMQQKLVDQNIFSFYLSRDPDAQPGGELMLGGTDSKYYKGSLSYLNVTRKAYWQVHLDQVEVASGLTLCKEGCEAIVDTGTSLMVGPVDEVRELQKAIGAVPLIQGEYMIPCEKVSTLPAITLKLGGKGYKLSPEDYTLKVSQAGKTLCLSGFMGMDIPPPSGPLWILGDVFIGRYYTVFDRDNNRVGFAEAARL
Chain of Pepsin A (Homo sapiens) (P0DJD9 63-388 limits assumed): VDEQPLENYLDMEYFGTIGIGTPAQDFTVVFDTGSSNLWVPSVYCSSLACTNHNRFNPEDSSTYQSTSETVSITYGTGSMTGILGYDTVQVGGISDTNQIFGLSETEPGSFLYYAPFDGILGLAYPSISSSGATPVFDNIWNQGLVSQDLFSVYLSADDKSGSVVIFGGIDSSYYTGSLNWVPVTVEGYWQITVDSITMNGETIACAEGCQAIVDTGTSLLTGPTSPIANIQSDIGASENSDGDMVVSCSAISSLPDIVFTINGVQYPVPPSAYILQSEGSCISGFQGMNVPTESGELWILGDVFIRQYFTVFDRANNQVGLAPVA

SMILES	IC50 [4]	IC50 [6]	inhibition [7]	inhibition [8]	inhibition [9]	inhibition [10]	inhibition [11]	inhibition [12]	Plasma level [1]	Plasma level [2]	Plasma level [3]	Plasma level [5]
CCN1C[C@@H]([C@H](O)[C@H](CC2CCCCC2)NC(=O)[C@H](Cc2cscn2)NC(=O)[C@@H](CC(=O)N2CCOCC2)Cc2ccccc2)OC1=O	8.1 nM	0.6 nM	93%	28%	100%	40%	26%	57%	1900 ng/mL	320 ng/mL	300 ng/mL	1100 ng/mL
CCN1C[C@@H]([C@H](O)[C@H](CC2CCCCC2)NC(=O)[C@H](Cc2cn(C)cn2)NC(=O)[C@@H](CC(=O)N2CCOCC2)Cc2ccccc2)OC1=O	58 nM	7.4 nM										
CCN1C[C@@H]([C@H](O)[C@H](CC2CCCCC2)NC(=O)[C@H](Cc2cccs2)NC(=O)[C@@H](CC(=O)N2CCOCC2)Cc2ccccc2)OC1=O	43 nM	1.5 nM										

Further lines, with some results ahead:

IC50 [4]	IC50 [6]	inhibition [7]	inhibition [8]	inhibition [9]	inhibition [10]	inhibition [11]	inhibition [12]	SMILES	Plasma level [1]	Plasma level [2]	Plasma level [3]	Plasma level [5]
21 nM	1.1 nM							CCN1C[C@@H]([C@H](O)[C@H](CC2CCCCC2)NC(=O)[C@H](Cc2cc[nH]n2)NC(=O)[C@@H](CC(=O)N2CCOCC2)Cc2ccccc2)OC1=O	28 ng/mL	6.7 ng/mL	7 ng/mL	58 ng/mL
		2%					2%	CCN1C[C@@H]([C@H](O)[C@H](CC2CCCCC2)NC(=O)[C@H](Cc2c[nH]cn2)NC(=O)[C@@H](CC(=O)N2CCOCC2)Cc2ccccc2)OC1=O	280 ng/mL	55 ng/mL	34 ng/mL	390 ng/mL
